The values that follow come from ChEMBL document CHEMBL1139435, “Beta-oxygenated analogues of the 5-HT2A serotonin receptor agonist 1-(4-bromo-2,5-dimethoxyphenyl)-2-aminopropane” (J Med Chem, 2004).

Test [1] deals with 5-hydroxytryptamine receptor 2A (Rattus norvegicus) (UniProt P14842). Kind of test: Efficacy as 5-HT2A receptor-mediated intracellular calcium [Ca2+] mobilization in rat A7r5 cells. The class given is functional, cell-based. In a few lines: (§1)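 Rat A7r5 vascular smooth muscle cells grown in DMEM/10% FBS, seeded at 20 000 cells/well, cultured 2 days. Loaded with calcium dye in HBSS/20 mM HEPES/2.5 mM probenecid pH 7.4 for 1 h at 23 °C. Response is peak minus basal fluorescence, expressed as % of maximal 5-HT response.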

The target of test [2] is T1, 5-hydroxytryptamine receptor 2A (Rattus norvegicus, UniProt P14842). Kind of test: Binding affinity for 5-HT2A serotonin receptor. The gist of the method:
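Incubated 1 h at 23 °C. Nonspecific binding defined with methiothepin (10 µM final). Ended by vacuum filtration over GF/B filters presoaked in 0.3% polyethyleneimine, washed with ice-cold buffer. Bound counts read by scintillation. IC50 for displacing labelled DOI binding.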

Test [3] concerns Monkey. Kind of test: Percent reduction of intraocular pressure after 3 hours following topical ocular administration to normal eye conscious cynomolgus monkeys. The class given is functional, Cercopithecidae. In a few lines:
(§2)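 Conscious cynomolgus monkeys dosed topically in the eye with 300 µg in phosphate-buffered saline, pH 7.4. Vehicle was given to test eyes of five or six further animals. IOP measured at baseline and at 1, 3 and 6 h. Values are % reduction from baseline.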

Test [4] deals with Monkey. Description: Percent reduction of intraocular pressure after 1 hour following topical ocular administration to normal eye conscious cynomolgus monkeys. The class given is functional, Cercopithecidae. In a few lines:
as §2

The subject of test [5] is Monkey. Description: Percent reduction of intraocular pressure after 6 hours following topical ocular administration to normal eye conscious cynomolgus monkeys. The class given is functional, Cercopithecidae. The gist of the method: as §2
In test [6] the target is T1, 5-hydroxytryptamine receptor 2A. Description: Serotonin 5-HT2A receptor-mediated intracellular calcium [Ca2+] mobilization in rat A7r5 cells. The class given is functional, cell-based. In a few lines:
as §1
(Calcium flux is commonly read through the fluorescence of an indicator in the cells.)

SMILES strings stand for the structures.

Sequence of 5-hydroxytryptamine receptor 2A (Rattus norvegicus) (P14842 whole entry): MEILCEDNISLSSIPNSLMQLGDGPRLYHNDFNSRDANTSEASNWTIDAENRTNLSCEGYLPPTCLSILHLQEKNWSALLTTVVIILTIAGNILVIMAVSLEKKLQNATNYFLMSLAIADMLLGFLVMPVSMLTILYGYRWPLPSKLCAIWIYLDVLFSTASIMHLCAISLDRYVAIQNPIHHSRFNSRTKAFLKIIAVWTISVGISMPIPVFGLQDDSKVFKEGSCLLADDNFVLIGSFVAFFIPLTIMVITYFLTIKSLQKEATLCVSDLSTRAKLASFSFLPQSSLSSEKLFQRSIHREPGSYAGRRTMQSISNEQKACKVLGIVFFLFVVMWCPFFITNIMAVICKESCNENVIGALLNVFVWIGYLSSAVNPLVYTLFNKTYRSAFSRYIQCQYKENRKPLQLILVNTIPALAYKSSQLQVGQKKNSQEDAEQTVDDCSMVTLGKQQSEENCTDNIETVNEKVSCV
T1 sequence (P14842 whole entry): as above

For orientation: Ki means a dissociation constant, usually derived from enzyme kinetics or from competition with a known ligand. For the compound `CC[C@H](N)[C@H](O)c1cc(OC)c(Br)cc1OC`, the Efficacy in test [1] is 5%. This compound returned a Ki in test [2] of 20.3 nM.
With `COc1cc(C[C@@H](C)N)c(OC)cc1I`, the Reduction in test [3] turned out to be 31%; in test [4], 15.2%; in test [5], 34.4%.
A word on the EC50: it is the concentration needed to bring the measured effect to its halfway point. `COc1cc([C@H](OC)[C@H](C)N)c(OC)cc1Br`: the 50% effective concentration (EC50) in test [6] turned out to be 1410 nM. Besides, the Efficacy in test [1] was 31%. In test [2], this compound showed a Ki of 6 nM.
For `COc1cc([C@@H](O)[C@H](C)N)c(OC)cc1Br`, in that order: 840 nM, 22% and 1.1 nM.
As for `COc1cc(C(CN)OC)c(OC)cc1Br` (stereo not given), the EC50 in test [6] was determined as 120 nM. The Efficacy in test [1] is 63%. The compound further showed a Ki in test [2] of 2 nM.
As for `CCC(N)Cc1cc(OC)c(Br)cc1OC` (stereo not given), the Efficacy in test [1] amounted to 15%. The same compound showed a Ki in test [2] of 7.6 nM.
For the compound `COc1cc(CC(C)N)c(OC)cc1Br` (stereo not given), the Efficacy in test [1] was found to be 38%.
`COc1cc(C(O)CN)c(OC)cc1Br` (stereo not given): the Efficacy in test [1] is 8%. The same compound returned a Ki in test [2] of 2.1 nM.
`COc1cc(C2CNCCO2)c(OC)cc1Br` (stereo not given): the Efficacy in test [1] turned out to be 4%. The affinity in test [2], expressed as Ki, was 20.6 nM.
As to `COc1cc([C@@H](OC)[C@@H](C)N)c(OC)cc1Br`, the EC50 in test [6] stood at 130 nM. Besides, the Efficacy in test [1] worked out at 93%. Moreover, the Reduction is on record as 27.5% in test [3], 19% in test [4] and 25.5% in test [5]. For the same compound, the Ki in test [2] came out at 0.3 nM.
Turning to `COc1cc([C@@H](O)[C@@H](C)N)c(OC)cc1Br`, in test [6], the 50% effective concentration (EC50) was determined as 100 nM. The Efficacy in test [1] stood at 50%. Besides, the Reduction in test [3] is 19%; in test [4], 10.7%; in test [5], 22.1%. In test [2], this compound came in with a Ki of 0.5 nM.
Consider `COc1cc([C@H](O)[C@@H](C)N)c(OC)cc1Br`, for which, in test [1], the Efficacy stood at 20%. This compound came in with a Ki in test [2] of 9.2 nM.
Regarding `COc1cc([C@H](O)[C@H](C)N)c(OC)cc1Br`, in test [1], the Efficacy was 16%. Moreover, affinity in test [2] was put at a Ki of 10 nM.
In the case of `COc1ccc(OC)c(C[C@@H](C)N)c1`, in test [6], the EC50 turned out to be 740 nM. In addition, in test [1], the Efficacy worked out at 34%. The compound further had a Ki in test [2] of 9.2 nM.
